Compounds with a hit are over-represented: about 3.5% of the library has one in this group of screens.
MrgX1 ag: agonists of human MrgX1 receptor | MrgX1-HEK293 cells, Fluo-4 calcium fluorescence, agonist mode; stronger effect = higher value | B-score at 10 µM | 310,000 tested, 0.44% active | AID 588627;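 active = calcium response B-score plate-corrected fluorescence ratio at least 3 library SD, with starting fluorescence B-score inside 5 SD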
Target sequence (Q96LB2 whole entry, looked up): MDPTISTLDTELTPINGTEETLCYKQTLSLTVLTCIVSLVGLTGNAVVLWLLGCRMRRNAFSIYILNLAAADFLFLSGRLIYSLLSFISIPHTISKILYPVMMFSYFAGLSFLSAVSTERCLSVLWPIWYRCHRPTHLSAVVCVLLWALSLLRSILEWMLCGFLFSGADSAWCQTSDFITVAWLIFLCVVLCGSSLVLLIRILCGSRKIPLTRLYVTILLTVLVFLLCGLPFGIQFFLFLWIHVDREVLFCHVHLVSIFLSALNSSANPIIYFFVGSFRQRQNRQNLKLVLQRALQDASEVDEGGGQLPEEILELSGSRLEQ
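times = overnight plating, then 30 min 37 °C plus 30 min room-temperature dye loading | assay system = stable human MrgX1 HEK293 cell line | input = fifteen thousand cells per well | signal = kinetic calcium dye fluorescence, Fluo-4 NW | dosing = compound delivered in addition one of three | read-out = B-scored fluorescence response ratio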
RGS4 inh: inhibitors of human RGS4; P49798; HEK293 M3R/RGS4 inducible, Fluo-4 calcium flux; stronger effect = higher value; triggered by carbachol at its EC20; B-score at 10 µM; 310,000 tested, 0.45% active;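 active = B-score, a plate-corrected calcium signal, over three deviations above library mean, with baseline fluorescence within five deviations of library mean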;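 also: RGS4 expression induced by doxycycline in cells with stable M3 receptor; B-score is computed from the integrated fluorescence ratio over baseline after carbachol; higher B-score means a larger calcium signal and so more RGS4 inhibition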
Target sequence (P49798 whole entry, looked up): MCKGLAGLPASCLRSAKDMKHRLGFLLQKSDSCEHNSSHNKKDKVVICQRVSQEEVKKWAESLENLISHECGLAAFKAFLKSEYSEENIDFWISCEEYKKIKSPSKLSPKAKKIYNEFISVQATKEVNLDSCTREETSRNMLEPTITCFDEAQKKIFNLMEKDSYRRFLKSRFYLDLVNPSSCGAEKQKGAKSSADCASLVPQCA
RGS4 act: potentiators or activators of RGS4 | HEK293 M3R/inducible RGS4, carbachol calcium flux Fluo4; stronger effect = lower value | B-score at 10 µM | 310,000 tested, 0.92% active;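 active = B-score of the integrated calcium signal more than 4 SD below the library mean, with starting fluorescence not abnormally high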;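 also: negative B-score means reduced calcium response which marks RGS4 activation or potentiation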
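test system = M3R-expressing HEK293 line, RGS4 induced by doxycycline | probe or stimulus = carbachol at ECmax as muscarinic agonist stimulus | timing = dye loading 30 min 37 °C, buffer rest 30 min RT | signal = calcium dye Fluo4 fluorescence | evaluation = B score from integrated fluorescence ratio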
MrgX1 antag: human MrgX1 receptor antagonism, primary screen | MRGX1-HEK293 calcium flux, Fluo-4, BAM8-22 antagonism; stronger effect = lower value | 310,000 tested, 1.3% active | Q96LB2 | B-score at 10 µM;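 active = calcium-response B-score plate-corrected more than 3 library SD below zero, starting fluorescence within 5 deviations, no agonist response on first addition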;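 also: peak minus trough fluorescence over baseline after final BAM8-22 challenge near maximal dose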
MrgX1 allo act: human MrgX1 positive allosteric modulation, primary screen; Q96LB2; 310,000 tested, 0.63% active; B-score at 10 µM; MrgX1-HEK293, Fluo-4 calcium flux, FDSS; stronger effect = higher value; AID 588675;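 active = plate-corrected calcium response at least 3 library SD above typical, normal starting fluorescence, not activating the receptor alone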;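 also: compound read alongside a low EC10 to EC30 dose of BAM8-22 agonist; peak minus trough fluorescence over baseline measured at the second addition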
RGS4 act valid: confirmation of RGS4 activators; inhibition, % at 10 µM; 1,100 tested, 89% active; shares compounds with RGS4 act; HEK293 M3R/RGS4 inducible, carbachol calcium flux Fluo4;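 active = inhibition above 3 SD of the buffer control wells, cut at about 41% in these data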;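 also: signal is the integrated peak-minus-minimum Fluo4 fluorescence over baseline ratio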
RGS4 act ctr: RGS4 activator counter-screen hit in non-induced cells | shares compounds with RGS4 act | HEK293 M3R non-induced RGS4, Fluo4 calcium flux; after carbachol challenge at its EC90 | inhibition, % at 10 µM | 1,100 tested, 82% active;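 active = inhibition exceeding 3 SD of buffer-only control wells, cut at about 26% in these data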;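 also: percent drop in integrated peak-minus-baseline over baseline Fluo4 ratio after carbachol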
* hit, by the source's call.

What do the screens show for `CCn1c(SCC#N)nc2c(c1=O)C1(CCCC1)Cc1ccccc1-2`?
MrgX1 ag: inactive; RGS4 inh: inactive; RGS4 act: -10.4*; MrgX1 antag: inactive; MrgX1 allo act: inactive; RGS4 act valid: 69.0*; RGS4 act ctr: 83.8*

What do the screens show for `CC(C)OCCCNC(=O)COc1ccc2oc3c(c2c1)CCCC3`?
MrgX1 ag: inactive; RGS4 inh: inactive; RGS4 act: inactive; MrgX1 antag: inactive; MrgX1 allo act: inactive

What do the screens show for `O=C(CN1C(=O)NC2(CCc3ccccc32)C1=O)c1ccc(F)cc1` (configuration not stated)?
MrgX1 ag: inactive; RGS4 inh: inactive; RGS4 act: inactive; MrgX1 antag: inactive; MrgX1 allo act: inactive

How did O=C(Nc1nnc(SCc2ccccc2)s1)c1cccc([N+](=O)[O-])c1 do in these assays?
MrgX1 ag: inactive; RGS4 inh: inactive; RGS4 act: inactive; MrgX1 antag: inactive; MrgX1 allo act: inactive

Results for NCC(c1ccccc1)c1c[nH]c2ccccc12 (configuration not stated) ?
MrgX1 ag: inactive; RGS4 inh: inactive; RGS4 act: inactive; MrgX1 antag: inactive; MrgX1 allo act: inactive

What do the screens show for `COc1ccc(CNC(=O)CCN2C(=O)c3ccccc3C2=O)cc1OC`?
MrgX1 ag: inactive; RGS4 inh: inactive; RGS4 act: inactive; MrgX1 antag: inactive; MrgX1 allo act: inactive

How did CSc1cccc(N2CC(C(=O)Nc3ccccc3N3CCCC3)CC2=O)c1 (configuration not stated) do in these assays?
MrgX1 ag: inactive; RGS4 inh: inactive; RGS4 act: inactive; MrgX1 antag: inactive; MrgX1 allo act: inactive

What do the screens show for `O=C(c1ccc2c(Cl)c3c(nc2c1)CCCC3)N1CCN(c2ccc(F)cc2)CC1`?
MrgX1 ag: inactive; RGS4 inh: inactive; RGS4 act: -9.23*; MrgX1 antag: inactive; MrgX1 allo act: inactive; RGS4 act valid: 91.5*; RGS4 act ctr: 86.3*

What do the screens show for `CN1CCN(CCNC(=O)c2ccc3nc(-c4ccc(F)cc4)c(-c4ccc(F)cc4)nc3c2)CC1`?
MrgX1 ag: inactive; RGS4 inh: inactive; RGS4 act: -9.73*; MrgX1 antag: inactive; MrgX1 allo act: inactive; RGS4 act valid: 90.5*; RGS4 act ctr: 84.3*

How did CC1(C)c2[nH]c3ccccc3c2C[C@H]2C(=O)N(CCCCCO)CC(=O)N21 do in these assays?
MrgX1 ag: inactive; RGS4 inh: inactive; RGS4 act: inactive; MrgX1 antag: inactive; MrgX1 allo act: inactive

What do the screens show for `CCCc1c(C(=O)N/N=C/c2ccncc2)nnn1-c1nonc1N`?
RGS4 inh: inactive; RGS4 act: inactive

What do the screens show for `O=C(NCCc1ccccc1)C(=O)NCC1CCCN1S(=O)(=O)c1ccccc1` (configuration not stated)?
MrgX1 ag: inactive; RGS4 inh: inactive; RGS4 act: -9.57*; MrgX1 antag: inactive; MrgX1 allo act: inactive; RGS4 act valid: 67.5*; RGS4 act ctr: 26.3*

What do the screens show for `CCOC(=O)c1cnc2ccc(OCC)cc2c1N1CCN(c2ccccc2OC)CC1`?
MrgX1 ag: inactive; RGS4 inh: inactive; RGS4 act: -9.1*; MrgX1 antag: inactive; MrgX1 allo act: inactive; RGS4 act valid: 93.0*; RGS4 act ctr: 92.8*

Results for c1ccc2c(c1)[nH]c1c(N3CCN(C4CCCCC4)CC3)ncnc12 ?
MrgX1 ag: inactive; RGS4 inh: inactive; RGS4 act: -7.77*; MrgX1 antag: inactive; MrgX1 allo act: inactive; RGS4 act valid: 64.0*; RGS4 act ctr: 83.8*

What do the screens show for `CC1(C)CC(=O)C(N=Nc2ccc(-c3ccccc3)cc2)=C(O)C1`?
MrgX1 ag: inactive; RGS4 inh: inactive; RGS4 act: inactive; MrgX1 antag: inactive; MrgX1 allo act: inactive

How did CCOC(=O)c1sc(Nc2nc3c(OC)cccc3s2)nc1C do in these assays?
MrgX1 ag: inactive; RGS4 inh: inactive; RGS4 act: -7.76*; MrgX1 antag: inactive; MrgX1 allo act: inactive; RGS4 act valid: 93.0*; RGS4 act ctr: 79.3*

How did O=C1OC(c2ccc(F)cc2)=C/C1=C\c1ccc(O)cc1 do in these assays?
MrgX1 ag: inactive; RGS4 inh: inactive; RGS4 act: inactive; MrgX1 antag: inactive; MrgX1 allo act: inactive

How did CCN1CCN(Cc2cccc(Oc3ccc(Cl)cc3)c2)CC1 do in these assays?
MrgX1 ag: inactive; RGS4 inh: inactive; RGS4 act: -9.42*; MrgX1 antag: inactive; MrgX1 allo act: inactive; RGS4 act valid: 92.5*; RGS4 act ctr: 61.3*

What do the screens show for `C=CCNC(=S)Nc1ccc(Cl)c(S(=O)(=O)N2CCOCC2)c1`?
MrgX1 ag: inactive; RGS4 inh: inactive; RGS4 act: inactive; MrgX1 antag: inactive; MrgX1 allo act: inactive

What do the screens show for `Nc1c(C(=O)c2ccccc2)oc2ccccc12`?
MrgX1 ag: inactive; RGS4 inh: inactive; RGS4 act: inactive; MrgX1 antag: inactive; MrgX1 allo act: inactive

What do the screens show for `CCCCc1nc2cc(C(=O)NCc3nccn3CC)ccc2o1`?
MrgX1 ag: inactive; RGS4 inh: inactive; RGS4 act: -9.07*; MrgX1 antag: inactive; MrgX1 allo act: inactive; RGS4 act valid: 92.5*; RGS4 act ctr: 78.3*

Results for OCCCNc1cc(-c2ccccc2)nc2cc(-c3ccc(F)cc3)nn12 ?
MrgX1 ag: inactive; RGS4 inh: inactive; RGS4 act: -8.83*; MrgX1 antag: inactive; MrgX1 allo act: inactive; RGS4 act valid: 68.0*; RGS4 act ctr: 42.3*

What do the screens show for `Cc1cccc(C(=O)NC(=S)Nc2ccccc2C(=O)O)c1`?
MrgX1 ag: inactive; RGS4 inh: inactive; RGS4 act: inactive; MrgX1 antag: inactive; MrgX1 allo act: inactive

Results for COc1ccc(-c2csc(NC(=O)CSc3n[nH]c(N)n3)n2)cc1 ?
MrgX1 ag: inactive; RGS4 inh: inactive; RGS4 act: inactive; MrgX1 antag: inactive; MrgX1 allo act: inactive

What do the screens show for `CCOc1ccc(Cc2n[nH]c(=S)n2Cc2ccccc2)cc1`?
MrgX1 ag: inactive; RGS4 inh: inactive; RGS4 act: -8.8*; MrgX1 antag: inactive; MrgX1 allo act: inactive; RGS4 act valid: 61.0*; RGS4 act ctr: 83.8*

What do the screens show for `COc1ccc(C(=O)c2cnc3ccccc3c2-c2ccccc2)cc1`?
MrgX1 ag: inactive; RGS4 inh: inactive; RGS4 act: -8.56*; MrgX1 antag: inactive; MrgX1 allo act: inactive; RGS4 act valid: 85.5*; RGS4 act ctr: 66.3*

How did COc1ccc(-c2cc(C(=O)Nc3ccc(F)cc3F)no2)cc1 do in these assays?
MrgX1 ag: inactive; RGS4 inh: inactive; RGS4 act: inactive; MrgX1 antag: inactive; MrgX1 allo act: inactive
